# High-throughput results deposited in PubChem by Broad Institute.
# This is a sample that favours compounds with a hit; in the whole collection about 2.5% have one here.
# SIRT5 inh = sirtuin-5 (human) deacylase inhibition. Q9NXA8. Purified SirT5, succinyl-peptide AMC, trypsin-coupled fluorescence. inhibition, % at 15 µM. actives 1.1% (n = 330,000). AID 652115; in the data active means inhibition above about 15%; inconclusive means no clear call, values can overlap the other calls
# ERAP1 HTS inh = inhibitors of human ERAP1 aminopeptidase. Q9NZ08. recombinant ERAP1, Leu-AMC fluorescence, 60 min. inhibition, % at 10.7 µM. actives 0.15% (n = 340,000);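 active means mean replicate inhibition of at least 30%, or all replicates individually reaching that 30% level; inactive means mean below 30% and not every replicate reaching it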;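 further: 0% = neutral control wells and 100% = L-leucinethiol positive control wells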
# DENV2 CPE = inhibitors of DENV2 cytopathic effect. DENV2-infected cells, cytopathic effect rescue, plate reader. CPE inhibition, % at 9.99 µM. actives 1.7% (n = 350,000). AID 651640; in the data active means CPE inhibition above about 20%, passing the limit was not always enough; inconclusive means no clear call, values can overlap the other calls; tested in BHK-21 cells;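 further: 0% = median of neutral control wells and 100% = median of positive control wells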
# PglD DTNB = PglD (C. jejuni) enzyme inhibition; purified PglD enzyme, DTNB colorimetric CoA detection; inhibition, % at 12.5 µM; actives 0.098% (n = 360,000); in the data active means inhibition above about 16%, passing the limit was not always enough; inconclusive means no clear call, values can overlap the other calls
# E-selectin induc = induces E-selectin expression in human endothelial cells. actives 0.37% (n = 260,000). activation, % at 7.58 µM. P16581. HUVEC E-selectin immunofluorescence imaging; normalized: neutral wells 0, TNF-alpha wells 100;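 active means mean E-selectin-positive cell signal at least 10% of the positive control, reached in at least 60% of replicates, without over 20% cell loss; inconclusive means no rule given, readout overlaps actives, possibly toxicity-flagged; inactive means the rest, including those meeting only one limit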
#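 Test system: HUVEC; input: 3,000 HUVEC/well; measured by: immunofluorescence imaging; read-out: % PE-positive cells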
# The depositor's hits bear a star; ? = inconclusive; . = no result shown; ! = not active in a repeat.
SMILES,SIRT5 inh,ERAP1 HTS inh,DENV2 CPE,PglD DTNB,E-selectin induc
O=[N+]([O-])c1cc(Cl)c2cccnc2c1O,17*,3,5,.,0
CC1CCCC(NC(=O)COC(=O)c2ccccc2Sc2ccccc2C#N)C1C (stereo unspecified),-1,0,57*,-7,.
Cc1cccc(NCc2n[nH]c(=S)n2-c2ccccc2)c1,-3,-2,15,.,1
Cc1noc(C)c1NC(=O)N(C)C[C@@H]1Oc2ccc(NC(=O)NC(C)C)cc2C(=O)N([C@@H](C)CO)C[C@H]1C,-2,0,45*,3,0
O=C(C[C@H]1CC[C@H](NS(=O)(=O)c2ccc(F)cc2)[C@@H](CO)O1)N1CCN(c2ccccc2)CC1,9,2,-2,1,0
CCC(=O)N(C)C[C@H]1Oc2ncc(/C=C/c3ccccc3)cc2C(=O)N([C@@H](C)CO)C[C@@H]1C,-17,0,42*,2,0
CCCn1nc(Oc2nc(NCC)nc(NCC)n2)ccc1=O,.,.,.,6,.
CCOC(=O)Nc1cc(=O)c2ccccc2o1,.,.,.,-4,.
O=C(NCC(c1ccc(F)cc1)N1CCOCC1)c1cccnc1Sc1ccc(Cl)cc1 (stereo unspecified),-1,4,-9,.,0
Cc1ccc(S(=O)(=O)N(C)C[C@@H]2OCCCC[C@@H](C)Oc3ccc(NS(=O)(=O)c4ccc(Cl)cc4)cc3C(=O)N([C@@H](C)CO)C[C@H]2C)cc1,25*,2,-1,0,0
C[C@H]1CN([C@@H](C)CO)C(=O)c2cccc(NC(=O)c3nc4ccccc4s3)c2O[C@@H]1CN(C)Cc1ccc(C(F)(F)F)cc1,21*,-1,-1,-2,48*
CCOc1ccc(N(C)S(=O)(=O)c2csc(C(N)=O)c2)cc1,-1,3,7,0,.
C/C=C/c1cnc2c(c1)C(=O)N([C@H](C)CO)C[C@H](C)[C@H](CN(C)C(=O)Nc1ccccc1F)O2,-1,1,0,3,0
C[C@H](CO)N1C[C@H](C)[C@@H](CN(C)CC2CCCCC2)Oc2ccc(NS(=O)(=O)c3ccc(Cl)cc3)cc2CC1=O,18*,-2,8,4,-11
CC(C)NC(=O)N(C)C[C@H]1Oc2c(NS(C)(=O)=O)cccc2C(=O)N([C@H](C)CO)C[C@H]1C,-1,0,-5,-1,0
CC(C)(CO)CNC(=O)CCc1nnc(CCCc2ccccc2)o1,3,-2,1,.,0
Cc1ccc(S(=O)(=O)N(C)C[C@@H]2OCCCC[C@H](C)Oc3ccc(NS(=O)(=O)c4ccc(Cl)cc4)cc3C(=O)N([C@H](C)CO)C[C@@H]2C)cc1,19*,-1,2,1,0
CCCNC(=O)N1[C@@H](CO)[C@H](c2ccccc2)[C@@H]1CNC(=O)c1ccc(F)cc1,.,.,.,0,0
COc1ccc(NS(=O)(=O)c2cc(NC(=O)c3ccccn3)ccc2OC)cc1Br,-4,-5,10,-2,0
CC(C)CSc1ccc(S(=O)(=O)NCC(=O)O)cc1[N+](=O)[O-],1,-2,7,.,1
C[C@@H]1CN([C@@H](C)CO)C(=O)c2cccc(NC(=O)Nc3ccc(F)cc3)c2O[C@@H]1CN(C)Cc1ccc(Oc2ccccc2)cc1,0,5,55*!,3,0
C[C@@H]1CN([C@H](C)CO)S(=O)(=O)c2ccc(C#Cc3ccncc3)cc2O[C@@H]1CN(C)C(=O)C1CC1,2,-1,30*,5,0
CCOc1ccc(Nc2c3ccccc3nc3ccccc23)cc1,0,-70,14,-6,0
Cc1nn(Cc2ccc(Cl)cc2)c(C)c1NC(=O)c1ccc([N+](=O)[O-])cc1,-3,-1,34*,3,.
COC(=O)C1=C(C)N(Cc2ccccc2)C(=NCc2ccccc2)N[C@H]1c1cccc(F)c1,-2,53*,.,-5,0
SMILES,SIRT5 inh,ERAP1 HTS inh,DENV2 CPE,PglD DTNB,E-selectin induc
NS(=O)(=O)c1cccc(NC(=O)COC(=O)c2ccccc2SCC(=O)N2CCCC2)c1,.,2,1,3,1
O=C(C[C@H]1CC[C@H]2[C@@H](COC[C@@H](O)CN2Cc2cccc(C(F)(F)F)c2)O1)NCCc1ccccc1,0,0,26*,1,0
CC1CCCN(CCCOc2ccc(Br)cc2Cl)C1 (stereo unspecified),-3,8,34*,.,0
Cc1cccc(N=O)n1,.,-4,0,.,0
COc1ccc2c3c([nH]c2c1)[C@@H](CO)N(Cc1cc(F)ccc1F)CC31CN(C(=O)CN(C)C)C1,0,-43,18,.,0
COC(=O)C1=C(C)N(CC(C)C)C(=S)NC1c1cccc(F)c1 (stereo unspecified),2,0,56*,.,1
Cc1ccccc1S(=O)(=O)N1CC[C@@H]2[C@@H](CO)Nc3ccc(-c4ccccc4F)cc3[C@@H]21,1,-1,42*,4,-1
COc1ccc(NC(=O)N(C)C[C@@H]2Oc3c(NS(=O)(=O)c4cn(C)cn4)cccc3C(=O)N([C@@H](C)CO)C[C@H]2C)cc1,6,3,-2,1,28*
CN1CCN(Cc2c(O)ccc3cc(Br)ccc23)CC1,1,-1,5,.,.
CC(NC(=O)CN1CCOCC1)c1ccccc1 (stereo unspecified),3,-3,3,-1,.
COc1ccc(N(CC(=O)Nc2ccc(S(=O)(=O)N3CCOCC3)cc2)S(C)(=O)=O)cc1OC,-3,-2,17,1,1
CN(C)C(=O)[C@H]1[C@H](CO)[C@H]2Cn3c(ccc(C4=CCCCC4)c3=O)[C@@H]1N2Cc1ccncc1,-30,-1,36*,0,0
O=c1[nH]c(=O)c2[nH]c(=S)[nH]c2[nH]1,.,50*,14,.,0
C[C@@H]1CN([C@@H](C)CO)C(=O)c2cc(NC(=O)Nc3cccc4ccccc34)ccc2O[C@H]1CN(C)CC1CCCCC1,0,1,34*,0,20
C[C@@H]1CCCCO[C@H](CN(C)C(=O)Cc2ccccc2)[C@@H](C)CN([C@H](C)CO)C(=O)c2cc(NS(=O)(=O)c3cn(C)cn3)ccc2O1,24*,0,11,-5,0
Cc1ccc(CNC(=O)CC[C@H]2O[C@@H](n3cc(C)c(=O)[nH]c3=O)C[C@@H]2O)o1,-2,1,-5,0,0
CC(=O)c1ccc(N2CCN(c3ccnc4cc(Cl)ccc34)CC2)cc1,0,-4,9,3,40*
COc1ccc(S(=O)(=O)N(C)C[C@@H]2OCCCC[C@@H](C)Oc3ccc(NC(=O)Nc4ccc(C(F)(F)F)cc4)cc3C(=O)N([C@H](C)CO)C[C@H]2C)cc1,0,0,22*,1,1
O=C(Cc1ccccn1)N1CC2(C1)[C@@H](c1ccccc1)[C@@H](CO)N2C(=O)c1ccncc1,0,0,5,.,0
